Test results published in ChEMBL document CHEMBL4715704, “Design, synthesis and biological evaluation of novel L-ascorbic acid-conjugated pentacyclic triterpene derivatives as potential influenza virus entry inhibitors” (Eur J Med Chem, 2016).
The source made the active and inactive calls. No cut-off for these calls is given here.

Legend:
[1] = test system: Influenza A virus; test: Antiviral activity against Influenza A virus A/WSN/33(H1N1) infected in MDCK cells assessed as s reduction in cytopathic effect after 40 hrs incubation by CellTiter-Glo assay relative to control; format: functional, A/WSN/1933(H1N1)
How it was run: (§1)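 MDCK cells seeded in 96-well plates and grown overnight, then infected with A/WSN/33 (H1N1) at MOI 0.1. Cells were kept in DMEM with 1% FBS, test compound, 2 µg/mL TPCK-trypsin and 1% DMSO final. After 40 h, cell viability was read by CellTiter-Glo luminescence to measure CPE reduction.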

[2] = test system: Influenza A virus; test: Antiviral activity against Influenza A virus A/WSN/33(H1N1) infected in MDCK cells assessed as s reduction in cytopathic effect after 40 hrs incubation by CellTiter-Glo assay; format: functional, organism-based; conditions: A/WSN/1933(H1N1); how it was run: as §1
[3] = Cytotoxicity against MDCK cells after 40 hrs incubation by CellTiter-Glo assay; format: cell-based, Canis lupus familiaris; conditions: dog
How it was run: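 Uninfected MDCK cells were grown overnight in 96-well plates in 1% FBS medium. They were exposed to increasing compound concentrations for 40 h, and viability was read by CellTiter-Glo luminescence.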

[4] = Binding affinity to recombinant influenza A virus A hemagglutinin by SPR assay
How it was run: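 SPR used HA immobilized to about 16,000 RU. Compounds were injected as analytes at various concentrations in PBS-P running buffer (10 mM phosphate, 2.7 mM KCl, 137 mM NaCl, 0.05% P20, pH 4.5). Flow was 30 µL/min, with 60 s contact and 60 s dissociation, giving KD.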

[5] = test system: Influenza A virus; test: Antiviral activity against Influenza A virus A/WSN/33(H1N1)) infected in MDCK cells assessed as inhibition of virus infection at early stage after 2 hrs post infection by time of addition assay; format: functional, organism-based; conditions: A/WSN/1933(H1N1)
How it was run: (§2)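 Cells were seeded in 6-well plates at 5 × 10^5 per well 24 h before infection and kept at 37 °C, 5% CO2. They were infected with WSN at MOI 1. Compound was present during 0-10, 0-2, 2-5, 5-8 or 8-10 h post infection. Lysates were Western-blotted for viral NP, with GAPDH probed and DMSO as control.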

[6] = test system: Red blood cell; test: Inhibition of hemagglutinin in Influenza A virus A/WSN/33(H1N1)) assessed as reduction in virus-induced agglutination of chicken red blood cells pretreated for 1 hr followed by further incubated for 1 hr; format: cell-based; conditions: Influenza A virus (A/WSN/1933(H1N1))
How it was run: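 Haemagglutination inhibition: compound was 3-fold serially diluted in saline and mixed with an equal volume of WSN virus (2 HA units) in V-bottom wells. Freshly prepared chicken RBC (1% v/v in saline) were added and incubated at room temperature. cRBC aggregation was scored visually, with anti-HA antibody as comparator.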

[7] = test system: Influenza A virus; test: Antiviral activity against Influenza A virus A/WSN/33(H1N1)) infected in MDCK cells assessed as suppression of viral genome replication after 8 to 10 hrs post infection by time of addition assay; format: functional, organism-based; conditions: A/WSN/1933(H1N1), time 8-10 hrs; how it was run: as §2
[8] = test system: Influenza A virus; test: Antiviral activity against Influenza A virus A/WSN/33(H1N1)) infected in MDCK cells assessed as suppression of viral genome translation after 8 to 10 hrs post infection by time of addition assay; format: functional, organism-based; conditions: A/WSN/1933(H1N1), time 8-10 hrs; how it was run: as §2
[9] = test system: Influenza A virus; test: Antiviral activity against Influenza A virus A/WSN/33(H1N1)) infected in MDCK cells assessed as suppression of virion assembly and release after 8 to 10 hrs post infection by time of addition assay; format: functional, organism-based; conditions: A/WSN/1933(H1N1), time 8-10 hrs; how it was run: as §2
[10] = test system: Influenza A virus; test: Antiviral activity against Influenza A virus A/WSN/33(H1N1)) infected in MDCK cells assessed as inhibition rate at 50 uM by co-treatment assay; format: functional, A/WSN/1933(H1N1); parameters: scale not given: the % may be the effect or the level left
[11] = test system: Influenza A virus; test: Antiviral activity against Influenza A virus A/WSN/33(H1N1)) infected in MDCK cells assessed as inhibition rate by pretreated virus at 50 uM; format: functional, A/WSN/1933(H1N1); parameters: scale not given: the % may be the effect or the level left

SMILES | inhibition (INH) [1] [%] | EC50 [2] [µM] | CC50 at 40 h [3] [µM] | other results
C=C(C)[C@@H]1CC[C@]2(C(=O)NCc3cn(C[C@H](O)[C@H]4OC(=O)C(O)=C4O)nn3)CC[C@]3(C)[C@H](CC[C@@H]4[C@@]5(C)CC[C@H](O)C(C)(C)[C@@H]5CC[C@]43C)[C@@H]12 | 93.1 | 41.3 | > 200 | Kd [4]: 8.04 µM
CC(C)[C@@H]1CC[C@]2(C(=O)NC[C@H](O)[C@H]3OC(=O)C(O)=C3O)CC[C@]3(C)[C@H](CC[C@@H]4[C@@]5(C)CC[C@H](O)C(C)(C)[C@@H]5CC[C@]43C)[C@@H]12 | 84.4 | 35.6 | > 200 | –
COC1=C(OC)[C@@H]([C@@H](O)Cn2cc(CNC(=O)[C@]34CCC(C)(C)C[C@H]3C3=CC[C@@H]5[C@@]6(C)CC[C@H](O)C(C)(C)[C@@H]6CC[C@@]5(C)[C@]3(C)CC4)nn2)OC1=O | – | – | 19.6 | –
C[C@H]1[C@H](C)CC[C@]2(C(=O)NCc3cn(C[C@H](O)[C@H]4OC(=O)C(O)=C4O)nn3)[C@H](O)C[C@]3(C)C(=CC[C@@H]4[C@@]5(C)CC[C@H](O)C(C)(C)[C@@H]5CC[C@]43C)[C@H]12 | – | – | 41.1 | –
CC1(C)CC[C@]2(C(=O)NCc3cn(C[C@H](O)[C@H]4OC(=O)C(O)=C4O)nn3)[C@H](O)C[C@]3(C)C(=CC[C@@H]4[C@@]5(C)CC[C@H](O)C(C)(C)[C@@H]5CC[C@]43C)[C@@H]2C1 | – | – | 59.3 | –
C=C(C)[C@@H]1CC[C@]2(C(=O)NC[C@H](O)[C@H]3OC(=O)C(OCc4ccccc4)=C3OCc3ccccc3)CC[C@]3(C)[C@H](CC[C@@H]4[C@@]5(C)CC[C@H](O)C(C)(C)[C@@H]5CC[C@]43C)[C@@H]12 | 89.6 | 23.7 | > 200 | –
CC1(C)CC[C@]2(C(=O)NCc3cn(C[C@H](O)[C@H]4OC(=O)C(OCc5ccccc5)=C4OCc4ccccc4)nn3)CC[C@]3(C)C(=CC[C@@H]4[C@@]5(C)CC[C@H](O)C(C)(C)[C@@H]5CC[C@]43C)[C@@H]2C1 | 91.3 | 19.2 | > 200 | –
COC1=C(OC)[C@@H]([C@@H](O)Cn2cc(CNC(=O)[C@]34CC[C@@H](C)[C@H](C)[C@H]3C3=CC[C@@H]5[C@@]6(C)CC[C@H](O)C(C)(C)[C@@H]6CC[C@@]5(C)[C@]3(C)C[C@H]4O)nn2)OC1=O | – | – | 52.5 | –
C=C(C)[C@@H]1CC[C@@]2(C(=O)NCc3cn(C[C@H](O)[C@H]4OC(=O)C(OC)=C4OC)nn3)[C@H]1[C@H]1CC[C@@H]3[C@@]4(C)CC[C@H](O)C(C)(C)[C@@H]4CC[C@@]3(C)[C@]1(C)C[C@H]2O | – | – | 43.9 | –
CC1(C)CC[C@]2(C(=O)NC[C@H](O)[C@H]3OC(=O)C(O)=C3O)[C@H](O)C[C@]3(C)C(=CC[C@@H]4[C@@]5(C)CC[C@H](O)C(C)(C)[C@@H]5CC[C@]43C)[C@@H]2C1 | – | – | 29.7 | –
CC1(C)CC[C@]2(C(=O)NC[C@H](O)[C@H]3OC(=O)C(OCc4ccccc4)=C3OCc3ccccc3)[C@H](O)C[C@]3(C)C(=CC[C@@H]4[C@@]5(C)CC[C@H](O)C(C)(C)[C@@H]5CC[C@]43C)[C@@H]2C1 | 71.1 | 30.3 | > 200 | –
C[C@H]1[C@H](C)CC[C@]2(C(=O)NC[C@H](O)[C@H]3OC(=O)C(OCc4ccccc4)=C3OCc3ccccc3)CC[C@]3(C)C(=CC[C@@H]4[C@@]5(C)CC[C@H](O)C(C)(C)[C@@H]5CC[C@]43C)[C@H]12 | 88.1 | 26.4 | > 200 | –
CC1(C)CC[C@]2(C(=O)NCc3cn(C[C@H](O)[C@H]4OC(=O)C(OCc5ccccc5)=C4OCc4ccccc4)nn3)[C@H](O)C[C@]3(C)C(=CC[C@@H]4[C@@]5(C)CC[C@H](O)C(C)(C)[C@@H]5CC[C@]43C)[C@@H]2C1 | 87 | 56.6 | > 200 | –
CCOC(=O)C1=C[C@@H](OC(CC)CC)[C@H](NC(C)=O)[C@@H](N)C1.O=P(O)(O)O [OSELTAMIVIR PHOSPHATE] | 86.5 | 12.5 | > 200 | –
CC1(C)CC[C@]2(C(=O)NC[C@H](O)[C@H]3OC(=O)C(OCc4ccccc4)=C3OCc3ccccc3)CC[C@]3(C)C(=CC[C@@H]4[C@@]5(C)CC[C@H](O)C(C)(C)[C@@H]5CC[C@]43C)[C@@H]2C1 | 81.9 | 25.3 | > 200 | –
CC1(C)CC[C@]2(C(=O)NC[C@H](O)[C@H]3OC(=O)C(O)=C3O)CC[C@]3(C)C(=CC[C@@H]4[C@@]5(C)CC[C@H](O)C(C)(C)[C@@H]5CC[C@]43C)[C@@H]2C1 | – | – | 41.9 | –
C=C(C)[C@@H]1CC[C@]2(C(=O)NCc3cn(C[C@H](O)[C@H]4OC(=O)C(OCc5ccccc5)=C4OCc4ccccc4)nn3)CC[C@]3(C)[C@H](CC[C@@H]4[C@@]5(C)CC[C@H](O)C(C)(C)[C@@H]5CC[C@]43C)[C@@H]12 | 89.6 | 8.7 | > 200 | Activity [5]: Active; inhibition [6]: Dose-dependent effect; Kd [4]: 3.76 µM; Activity [7]: Active; Activity [8]: Active; Activity [9]: Active; Activity [10]: 75%; Activity [11]: 87%
C[C@H]1[C@H](C)CC[C@]2(C(=O)NCc3cn(C[C@H](O)[C@H]4OC(=O)C(OCc5ccccc5)=C4OCc4ccccc4)nn3)CC[C@]3(C)C(=CC[C@@H]4[C@@]5(C)CC[C@H](O)C(C)(C)[C@@H]5CC[C@]43C)[C@H]12 | 90.8 | 25.7 | > 200 | –
COC1=C(OC)[C@@H]([C@@H](O)Cn2cc(CNC(=O)[C@]34CCC(C)(C)C[C@H]3C3=CC[C@@H]5[C@@]6(C)CC[C@H](O)C(C)(C)[C@@H]6CC[C@@]5(C)[C@]3(C)C[C@H]4O)nn2)OC1=O | – | – | 5.6 | –
CC1(C)CC[C@]2(C(=O)NCc3cn(C[C@H](O)[C@H]4OC(=O)C(O)=C4O)nn3)CC[C@]3(C)C(=CC[C@@H]4[C@@]5(C)CC[C@H](O)C(C)(C)[C@@H]5CC[C@]43C)[C@@H]2C1 | – | – | 46.8 | –
